# Test results taken from article PMC3640342 (Pharmaceutical research, 2013).
# “And” between values parts separate entries of the source, which are not always exact repeats. Identical values can stand only once. Like-named read-outs stand apart in the source and are kept apart here.
# Assays:
# Media solubility = type: physicochemical; conditions: media used in the cell-based assays, 10% FBS
# [1] = Solubility at pH 2, pH 7.4 and in FaSSIF; type: physicochemical; conditions: for Solubility pH 7.4: pH 7.4 (phosphate) buffer
# [2] = 3-day multidose PK in liquid diet; type: in vivo, FVB mice; conditions: for Brain and plasma concentrations (C3-day) / Brain concentration (C3-day): 3 days in liquid diet
# mouse liver microsomes = assay: Hepatic microsomal stability, mouse; type: in vitro ADME; conditions: 1 μM; for t1/2: NADPH
# Summary of the method: (§1)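 Liver microsomes from mouse, rat or human (~0.5 mg/mL final) were incubated at 37°C with test compound at 1 μM final (0.6% ACN, 0.01% DMSO) in PBS pH 7.4 ± 0.05% PS80, with 1 mM NADPH or PBS.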
# MDCK-MDR1 cells = assay: Bidirectional MDCK-MDR1 cell permeability; type: in vitro ADME, canine; conditions: for Papp (A−B) / Papp (B−A): 10 μM, pH 7.4; for Efflux ratio: MDCK-MDR1 cells
# [3] = tested on: PrP^Sc levels in ScN2a-cl3 cells; assay: cells; type: cell-based, mouse
# rat liver microsomes = assay: Hepatic microsomal stability, rat; type: in vitro ADME; conditions: 1 μM; for t1/2: NADPH
# Summary of the method: as §1
# human liver microsomes = assay: Hepatic microsomal stability, human; type: in vitro ADME; conditions: 1 μM; for t1/2: NADPH
# Summary of the method: as §1
# [4] = Single-dose oral PK at 40 mg/kg; type: in vivo, FVB mice; conditions: single 40 mg/kg oral dose, ranking among 27 2-AMTs and Compd B
# [5] = Single-dose oral gavage PK at 10 mg/kg; type: in vivo, FVB mice
# Summary of the method: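 Female FVB mice (~25 g) were dosed at 10 mg/kg by oral gavage in 20% propylene glycol, 5% ethanol, 5% labrosol and 70% PEG400. Two mice per time point were killed by CO2 at 0.25, 0.5, 1, 2, 4, 6 and 24 h. Heparinized plasma and brain (diluted five-fold in water, homogenized) were assayed by LC/MS/MS.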
# mouse plasma = conditions: 1 μM
# [6] = Hepatic microsomal stability, mouse; type: in vitro ADME; conditions: mouse, mouse liver microsomes, pH 7.4
# Summary of the method: as §1
# [7] = Single-dose IV PK at 1 mg/kg; type: in vivo, FVB mice; conditions: female, FVB, mouse, plasma, iv, 1 mg/kg
# Summary of the method: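 Female FVB mice (~25 g) received 1 mg/kg by tail-vein injection in 10% DMSO in PEG400/water (1:1), 10% DMSO, or 10% ethanol in PEG400/water (1:1). Two mice per time point were killed by CO2 at 5 min and 0.25, 0.5, 1, 2, 4 and 6 h, and heparinized plasma was collected. After protein precipitation, samples were assayed by LC/MS/MS, and parameters came from noncompartmental sparse-sampling analysis.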
# [8] = mouse brain homogenate, 1 μM, corrected for dilution
# [9] = Hepatic microsomal stability, rat; type: in vitro ADME; conditions: rat, rat liver microsomes, pH 7.4
# Summary of the method: as §1
# [10] = cell-culture media with 10% FBS, 1 μM
# FVB mice = assay: Drug tolerance / lethal toxicity on repeated dosing in liquid diet; type: in vivo
# [11] = Hepatic microsomal stability, human; type: in vitro ADME; conditions: human, human liver microsomes, pH 7.4
# Summary of the method: as §1
# [12] = female, FVB, mouse, brain, po, 10 mg/kg
# [13] = female, FVB, mouse, plasma, po, 10 mg/kg
smiles,measurement,setting,value
COc1ccc(-c2csc(Nc3ccc4ccccc4n3)n2)cc1OC [IND47],Solubility Media,Media solubility,52 µM
same,Solubility pH 7.4,[1]; room temperature overnight,<1 μM
same,Brain and plasma concentrations (C3-day),"[2]; 40, 80, 130 and 210 mg/kg/day",≤ 1 µM
same,% remaining after a 60-min incubation,mouse liver microsomes,56%
same,Papp (A−B),MDCK-MDR1 cells,9.2 ×10⁻⁶ cm/s
same,Papp (B−A),MDCK-MDR1 cells,8.9 ×10⁻⁶ cm/s
same,Efflux ratio,MDCK-MDR1 cells,1
same,EC50,[3],430 nM
same,% remaining after a 60-min incubation,rat liver microsomes,50%
same,% remaining after a 60-min incubation,human liver microsomes,113%
COc1ccc(-c2csc(Nc3ccc(C)cn3)n2)c(OC)c1 [IND74],EC50,[3],3130 nM
c1ccc2cc(Nc3nc(-c4cc5ccccc5o4)cs3)ncc2c1 [IND91],Brain and plasma concentrations (C3-day),"[2]; 40, 80, 130 and 210 mg/kg/day",≤ 1 µM
same,EC50,[3],920 nM
Cc1ccc(Nc2nc(-c3c(-c4ccccc4)noc3C)cs2)nc1 [IND36],EC50,[3],> 32000 nM
Cc1ccnc(Nc2nc(-c3ccc(O)cc3)cs2)c1 [IND49],EC50,[3],> 10000 nM
same,"AUClast values, brain and plasma",[4],lowest AUClast values
Cc1ccnc(Nc2nc(-c3cc(-c4ccc(Cl)cc4)no3)cs2)c1 [IND64],EC50,[3],850 nM
COc1ccc(-c2csc(Nc3cnccn3)n2)cc1OC [IND82],EC50,[3],15600 nM
Cc1cccc(Nc2nc(-c3cc4ccccc4o3)cs2)n1 [IND22],Solubility Media,Media solubility,20 µM
same,Solubility pH 7.4,[1]; room temperature overnight,<1 μM
same,% remaining after a 60-min incubation,mouse liver microsomes,40%
same,t1/2,mouse liver microsomes,49 min
same,Papp (A−B),MDCK-MDR1 cells,9.5 ×10⁻⁶ cm/s
same,Papp (B−A),MDCK-MDR1 cells,8.4 ×10⁻⁶ cm/s
same,Efflux ratio,MDCK-MDR1 cells,0.9
same,EC50,[3],1460 nM
same,% remaining after a 60-min incubation,rat liver microsomes,64%
same,t1/2,rat liver microsomes,> 60 min
same,% remaining after a 60-min incubation,human liver microsomes,99%
same,t1/2,human liver microsomes,> 60 min
Cc1ccc(Nc2nc(-c3cccc(C#N)c3)cs2)nc1 [IND38],EC50,[3],2290 nM
CC(=O)CC(c1ccccc1)c1c(O)c2ccccc2oc1=O (stereo not shown) [Warfarin],Unbound (%),"human plasma; human, plasma, pH 7.4",0.68±0.0023%
COc1ccc(-c2csc(Nc3cc4ccccc4cn3)n2)cc1OC [IND46],Solubility Media,Media solubility,174 µM
same,Solubility pH 7.4,[1]; room temperature overnight,<1 μM
same,% remaining after a 60-min incubation,mouse liver microsomes,58%
same,% remaining after a 60-min incubation,rat liver microsomes,61%
same,% remaining after a 60-min incubation,human liver microsomes,83%
COc1ccc(-c2csc(Nc3ccc(C(F)(F)F)cn3)n2)cc1OC [IND43],EC50,[3],2530 nM
COc1ccc(-c2csc(Nc3cc4ccccc4cn3)n2)cc1 [IND86],EC50,[3],340 nM
Cc1ccc(Nc2nc(-c3ccc(OC(F)(F)F)cc3)cs2)nc1 [IND26],EC50,[3],> 10000 nM
c1ccc2cc(Nc3nc(-c4ccncc4)cs3)ncc2c1 [IND85],Solubility Media,Media solubility,116 µM
same,Solubility pH 7.4,[1]; room temperature overnight,<1 μM
same,Brain and plasma concentrations (C3-day),"[2]; 40, 80, 130 and 210 mg/kg/day",≤ 1 µM
same,% remaining after a 60-min incubation,mouse liver microsomes,6%
same,Papp (A−B),MDCK-MDR1 cells,3.03 ×10⁻⁶ cm/s
same,Papp (B−A),MDCK-MDR1 cells,4.44 ×10⁻⁶ cm/s
same,Efflux ratio,MDCK-MDR1 cells,1.5
same,EC50,[3],310 nM
same,% remaining after a 60-min incubation,rat liver microsomes,32%
same,% remaining after a 60-min incubation,human liver microsomes,66%
Cc1ccc(Nc2nc(-c3ccc(-c4ccccn4)s3)cs2)nc1 [IND76],EC50,[3],1230 nM
Cc1ccc(Nc2nc(-c3cc(-c4ccccc4)no3)cs2)nc1 [IND33],Solubility Media,Media solubility,225 µM
same,Solubility pH 7.4,[1]; room temperature overnight,<1 μM
same,Brain concentration (C3-day),[2]; 130 mg/kg dose,~ 30 μM
same,% remaining after a 60-min incubation,mouse liver microsomes,111%
same,Papp (A−B),MDCK-MDR1 cells,6.8 ×10⁻⁶ cm/s
same,Papp (B−A),MDCK-MDR1 cells,8.3 ×10⁻⁶ cm/s
same,Efflux ratio,MDCK-MDR1 cells,1.2
same,EC50,[3],940 nM
same,% remaining after a 60-min incubation,rat liver microsomes,73%
same,% remaining after a 60-min incubation,human liver microsomes,42%
COc1ccc(Nc2nc(-c3ccc(OC)c(OC)c3)cs2)nc1 [IND44],Solubility pH 7.4,[1]; room temperature overnight,<1 μM
same,% remaining after a 60-min incubation,mouse liver microsomes,24%
same,t1/2,mouse liver microsomes,29 min
same,% remaining after a 60-min incubation,rat liver microsomes,39%
same,t1/2,rat liver microsomes,45 min
same,% remaining after a 60-min incubation,human liver microsomes,48%
same,t1/2,human liver microsomes,58 min
Cc1ccnc(Nc2nc(-c3ccc(OC(F)(F)F)cc3)cs2)c1 [IND78],EC50,[3],> 32000 nM
COc1ccc(-c2csc(Nc3cc(C)ccn3)n2)cc1OC [IND42],EC50,[3],1000 nM
Cc1ccnc(Nc2nc(-c3ccncc3)cs2)c1 [IND52],Solubility Media,Media solubility,76 µM
same,Solubility FaSSIF,[1]; fasted-state simulated intestinal fluid,2 µM
same,Solubility pH 2.0,"[1]; pH 2 (HCl) buffer, room temperature overnight",215 μM
same,Solubility pH 7.4,[1]; room temperature overnight,1 μM
same,Brain concentration (C3-day),[2]; 40 mg/kg dose,no measurable brain concentrations
same,% remaining after a 60-min incubation,mouse liver microsomes,0%
same,Papp (A−B),MDCK-MDR1 cells,36.2 ×10⁻⁶ cm/s
same,Papp (B−A),MDCK-MDR1 cells,48.7 ×10⁻⁶ cm/s
same,Efflux ratio,MDCK-MDR1 cells,1.3
same,EC50,[3],4950 nM
same,% remaining after a 60-min incubation,rat liver microsomes,8%
same,% remaining after a 60-min incubation,human liver microsomes,30%
"C(=N\Nc1ccc(-c2cnco2)cc1)/c1ccncc1 [Compd B, (E)-5-(4-(2-(pyridin-4-ylmethylene)hydrazinyl)phenyl)oxazole, reference compound]",%F (absolute oral bioavailability),"[5]; PO 10 mg/kg vs IV 1 mg/kg, plasma",24.8%
same,Brain/Plasma AUClast Ratio,"[5]; PO 10 mg/kg, 10 mg/kg",0.51
same,AUC(0-t),[5]; [12],1.06 ± 0.1 µM·h
same,Cmax,[5]; [12],460 ± 160 nM
same,tmax,[5]; [12],120 min
same,AUC(0-t),[5]; [13],2.06 ± 0.06 µM·h
same,Cmax,[5]; [13],830 ± 380 nM
same,half-life,[5]; [13],60.6 min
same,tmax,[5]; [13],30 min
same,Unbound (%),mouse plasma,9% and 9.06±2.31%
same,"AUC/EC50 ratios in brain and plasma, total concentration","[2]; 100 mg/kg/day for 3 days, AUC = C3-day × τ",greater than 100
same,Brain and plasma concentrations (C3-day),[2]; 25 and 50 mg/kg/day,below the level of quantification
same,Unbound (%),"human plasma; human plasma, 1 μM",2.1% and 2.10±1.11%
same,half-life at 1 μM,[6],30 min
same,"remaining at 1 h, 1 μM",[6],29%
same,t1/2,mouse liver microsomes,rapidly metabolized
same,EC50,"[3]; Mus musculus, 120 h",250 nM
same,Vd,[7],1.53 L/kg
same,clearance,[7],76 mL/min/kg
same,Unbound (%),[8],11% and 11.4±2.89%
same,t1/2,rat liver microsomes,relatively stable
same,half-life at 1 μM,[9],> 60 min
same,"remaining at 1 h, 1 μM",[9],77%
same,Unbound (%),[10],37% and 36.5±3.30%
same,Deaths,FVB mice; 150 mg/kg/day for 8 days in liquid diet,two of four mice
same,Lethal toxicity,"FVB mice; 25, 50, and 100 mg/kg/day in liquid diet",none showed lethal toxicity
same,t1/2,human liver microsomes,relatively stable
same,half-life at 1 μM,[11],> 60 min
same,"remaining at 1 h, 1 μM",[11],68%
Cc1ccc(Nc2nc(-c3ccncc3)cs2)nc1 [IND29],EC50,[3],1570 nM
Cc1ccnc(Nc2nc(-c3ccc4c(c3)OCCO4)cs2)c1 [IND57],EC50,[3],> 10000 nM
Cc1ccnc(Nc2nc(-c3ccccc3O)cs2)c1 [IND48],EC50,[3],> 10000 nM
same,"AUClast values, brain and plasma",[4],lowest AUClast values
